One molecule from ChEMBL document CHEMBL4028857, “Anchimerically Activated ProTides as Inhibitors of Cap-Dependent Translation and Inducers of Chemosensitization in Mantle Cell Lymphoma” (J Med Chem, 2017) can be followed below.

The nature of series [1]: Cytotoxicity against human Mino cells assessed as reduction in cell survival at 100 uM after 48 hrs in presence of dexamethasone by Annexin V/propidium iodide based flow cytometric analysis. A digest of the protocol:
(§1)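 MCL lines treated 48 h with compound re-added daily (alone or with co-drug; ibrutinib 25 µM), then survival assessed by Annexin V/PI flow cytometry.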
On the technique in general: Flow cytometry measures light scatter and fluorescence of single cells or particles in a stream.

Another series relates to Mino. Put plainly: (§2) Antiproliferative activity against human Mino cells preincubated for 48 hrs followed by thymidine addition measure after 16 hrs by Thymidine incorporation assay. It is filed as functional, cell-based. A digest of the protocol: (§3)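 MCL lines treated 48 h with compound re-added daily, alone or with co-drug (ibrutinib 25 µM where used), then thymidine added for a further 16 h; proliferation read as thymidine incorporation.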

A short description of series [2]: as §2. It is filed as functional, cell-based. A digest of the protocol:
as §3

The target in series [3] is Eukaryotic translation initiation factor 4E (Homo sapiens) (UniProt P06730). Kind of series: Inhibition of eIF4E in human Mino cells assessed as down regulation of c-Myc protein expression after 48 hrs by Western blot method. It is filed as cell-based. A digest of the protocol: (§4)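 MCL lines treated 48 h with compound; protein quantified and Western blotted with eIF4E, eIF4G, actin, c-Myc and Bcl-2 antibodies.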
Sequence of Eukaryotic translation initiation factor 4E (Homo sapiens) (P06730 whole entry): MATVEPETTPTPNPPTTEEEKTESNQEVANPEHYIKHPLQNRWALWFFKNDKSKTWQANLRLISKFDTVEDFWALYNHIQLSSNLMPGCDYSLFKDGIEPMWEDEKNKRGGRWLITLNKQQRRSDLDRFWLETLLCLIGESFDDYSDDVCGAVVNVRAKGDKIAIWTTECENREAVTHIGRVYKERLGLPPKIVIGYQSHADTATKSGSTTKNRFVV
On the technique in general: Immunoblotting shows a protein as a band on a membrane.

A short description of series [4]: Antiproliferative activity against human Mino cells at 200 uM preincubated for 48 hrs followed by thymidine addition measure after 16 hrs by Thymidine incorporation assay. It is filed as functional. A digest of the protocol: as §3
(Incorporation of labelled thymidine or its analogues reports DNA synthesis.)

Series [5] has as its target Eukaryotic translation initiation factor 4E (Homo sapiens) (UniProt P06730). Put plainly: Inhibition of eIF4E in human GRANTA-519 cells assessed as down regulation of c-Myc protein expression after 48 hrs by Western blot method. Format: cell-based. A digest of the protocol: as §4
In a further series the test system is Granta-519. Put plainly: Prodrug activation in human GRANTA-519 cells assessed as 9-((2R,3R,4S,5R)-5-(((((2-(1H-Indol-3-yl)ethyl)amino)-(hydroxy)phosphoryl)oxy)methyl)-3,4-dihydroxytetrahydrofuran-2-yl)-2-amino-7-(2-(4-chlorophenoxy)ethyl)-6-oxo-6,9-dihydro-1H-purin-7-ium formation per 5 million cells at 150 uM after 12 hrs by LC-MS/MS analysis. It is filed as cell-based. Conditions: granta-519, 12 h. A digest of the protocol:
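Five million MCL cells in RPMI/10% FBS with penicillin, streptomycin and L-glutamine were exposed to compound (150 µM) for 12 h at 37 °C. Cells were washed in cold PBS, extracted in MeOH/NH4OAc (60:40) with 80 fmol internal standards, freeze-thawed three times, then filtered and dried. Residue was taken up in HEPES for LC-MS/MS, quantified against an internal-standard curve.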

Series [6] can be described thus: Volume of distribution in Sprague-Dawley rat at 2.5 mg/kg, iv by LC-MS/MS analysis. It is filed as ADME, organism-based. Conditions: in vivo. A digest of the protocol:
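Female Sprague-Dawley rats (n=3, 250-274 g) with catheters; compound in 0.5% aqueous CMC with 5% DMSO given as a single i.v. injection, 2.5 mg/kg. Blood drawn at 0–480 min into K2EDTA tubes. Plasma precipitated with acetonitrile containing internal standards, then LC-MS/MS in positive MRM mode. Parameters from non-compartmental analysis.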

Series [7] is described as follows: Cytotoxicity against human Mino cells assessed as reduction in cell survival at 100 uM after 48 hrs in presence of doxorubicin by Annexin V/propidium iodide based flow cytometric analysis. A digest of the protocol:
as §1

Molecules are shown by their SMILES.

In the case of `CSCCOP(=O)(NCCc1c[nH]c2ccccc12)OC[C@H]1O[C@@H](n2c[n+](CCOc3ccc(Cl)cc3)c3c(=O)[nH]c(N)nc32)[C@H](O)[C@@H]1O` (some centres undefined), the Activity entry in [1] was “Toxic”; in the series on Mino, “Dose-dependent effect”; in series [4] it was 100%; in series [7] it was “Non-Toxic”. In series [2], this molecule came in with an IC50 of 50 µM. The inhibition entry in [3] and in series [5] was “Dose-dependent effect” in each case. In the series on Granta-519, the Drug metabolism is on record as 0.33 pmol. The same molecule showed a Vd in series [6] of 205 L/kg.

One may read the IC50 as the midpoint of a concentration-inhibition curve. Low values mean inhibition by little substance, high ones a need for much substance. For orientation: Vd means the apparent volume that relates the amount in the body to the concentration in plasma or blood.
